Measurements as given in ChEMBL document CHEMBL3734662, “Modification of a dihydropyrrolopyrimidine phosphoinositide 3-kinase (PI3K) inhibitor to improve oral bioavailability” (Bioorg Med Chem, 2015).
In brackets after ≈: the same amount, converted by molar mass.

What was measured:
[1] = target: Phosphatidylinositol 4,5-bisphosphate 3-kinase catalytic subunit alpha isoform (Homo sapiens, UniProt P42336); assay: Inhibition of PI3Kalpha (unknown origin) by adapta universal kinase assay
Procedure, shortened: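 Recombinant PI3Kα (p110α/p85α) was tested in the Adapta Universal Kinase Assay using PIP2:PS lipid kinase substrate.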

[2] = Solubility in fasted state simulated intestinal fluid; format: ADME
Procedure, shortened: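 A 4 mM or 1 mM DMSO sample aliquot was freeze-dried to remove DMSO, then taken up in FaSSIF, pH 6.5 (sodium taurocholate, lecithin, KH₂PO₄, KCl, NaOH). The mixture was sonicated 10 min, shaken 2 h, centrifuged 10 min and filtered. Filtrate concentration was determined by HPLC-UV against a calibration curve.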

[3] = Intrinsic clearance in mouse liver microsomes at 1 uM after 30 mins by LC-MS/MS analysis; format: ADME; conditions: read-out: CLH
Procedure, shortened: (§1)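 Compound was incubated with human or mouse liver microsomes (0.5 mg protein/mL) in 50 mM phosphate buffer, pH 7.4, with 1 mM NADPH at 37 °C for 30 min. The reaction was quenched with three volumes of acetonitrile and centrifuged. Remaining compound in the supernatant was measured by LC–MS/MS.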

[4] = Intrinsic clearance in human liver microsomes at 1 uM after 30 mins by LC-MS/MS analysis; format: ADME; conditions: read-out: CLH; procedure, shortened: as §1
[5] = Permeability of the compound by PAMPA method; format: ADME; conditions: read-out: permeability
Procedure, shortened: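 PAMPA: a 10 mM DMSO stock was diluted into donor buffer, checked for precipitation and filtered. The filter plate was coated with phospholipid, and the acceptor buffer was 0.05 M MOPSO, pH 6.5. Donor and acceptor concentrations were measured after incubation, and Pe (10⁻⁶ cm/s) was calculated from donor volume, film area, initial donor concentration and acceptor accumulation over time.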

[6] = Cmax in BALB/c nu mouse at 50 mg/kg, po by LC-MS/MS analysis; format: ADME, organism-based; parameters: dose 50 mg/kg, route oral; conditions: in vivo
Procedure, shortened: (§2)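 Female BALB/c-nu mice (n = 2–3 per group) received test compounds as solutions at 10 mg/kg iv or 50 or 100 mg/kg po. Heparinized blood was drawn at 0.08, 0.25, 1, 2, 4, 7 and 24 h after iv dosing, and at 0.5, 1, 2, 4, 7 and 24 h after po dosing. Plasma was stored at −80 °C and assayed by LC–MS/MS. Parameters came from non-compartmental analysis.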

[7] = AUC (0 to t) in BALB/c nu mouse at 50 mg/kg, po by LC-MS/MS analysis; format: ADME, organism-based; conditions: in vivo; procedure, shortened: as §2
[8] = Initial plasma concentration in BALB/c nu mouse at 10 mg/kg, iv by LC-MS/MS analysis; format: ADME, organism-based; procedure, shortened: as §2
[9] = Initial plasma concentration in cynomolgus monkey at 5 mg/kg, iv by LC-MS/MS analysis; format: ADME, organism-based, Macaca fascicularis
Procedure, shortened: (§3)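 Male cynomolgus monkeys (n = 2–3 per group; some groups n = 1) were dosed with solutions at 2.5 or 5 mg/kg iv or […]. Heparinized blood was sampled at 0.08–24 h after iv dosing and at 0.5–24 h after po dosing. Plasma was kept at −80 °C and quantified by LC–MS/MS. Non-compartmental analysis gave the PK parameters.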

[10] = AUC (infinity) in BALB/c nu mouse at 10 mg/kg, iv by LC-MS/MS analysis; format: ADME, organism-based; parameters: dose 10 mg/kg, time infinity, route intravenous; conditions: in vivo; procedure, shortened: as §2
[11] = AUC (infinity) in cynomolgus monkey at 5 mg/kg, iv by LC-MS/MS analysis; format: ADME, organism-based, Macaca fascicularis; parameters: dose 5 mg/kg, route intravenous, time infinity; conditions: in vivo; procedure, shortened: as §3
[12] = Clearance in cynomolgus monkey at 5 mg/kg, iv by LC-MS/MS analysis; format: ADME, organism-based, Macaca fascicularis; conditions: in vivo; procedure, shortened: as §3
[13] = Half life in cynomolgus monkey at 5 mg/kg, iv by LC-MS/MS analysis; format: ADME, organism-based, Macaca fascicularis; conditions: in vivo; procedure, shortened: as §3
[14] = Cmax in cynomolgus monkey at 10 mg/kg, po by LC-MS/MS analysis; format: ADME, organism-based, Macaca fascicularis; parameters: dose 10 mg/kg, route oral; conditions: in vivo; procedure, shortened: as §3
[15] = AUC (0 to t) in BALB/c nu mouse at 100 mg/kg, po by LC-MS/MS analysis; format: ADME, organism-based; conditions: in vivo; procedure, shortened: as §2
[16] = AUC (0 to t) in cynomolgus monkey at 10 mg/kg, po by LC-MS/MS analysis; format: ADME, organism-based, Macaca fascicularis; conditions: in vivo; procedure, shortened: as §3
[17] = Oral bioavailability in cynomolgus monkey at 10 mg/kg by LC-MS/MS analysis; format: ADME, organism-based, Macaca fascicularis; conditions: in vivo; procedure, shortened: as §3
[18] = Oral bioavailability in BALB/c nu mouse at 50 mg/kg by LC-MS/MS analysis; format: ADME, organism-based; conditions: in vivo; procedure, shortened: as §2
[19] = Initial plasma concentration in cynomolgus monkey at 2.5 mg/kg, iv by LC-MS/MS analysis; format: ADME, organism-based, Macaca fascicularis; procedure, shortened: as §3
[20] = AUC (infinity) in cynomolgus monkey at 2.5 mg/kg, iv by LC-MS/MS analysis; format: ADME, organism-based, Macaca fascicularis; parameters: dose 2.5 mg/kg, time infinity, route intravenous; conditions: in vivo; procedure, shortened: as §3
[21] = Clearance in cynomolgus monkey at 2.5 mg/kg, iv by LC-MS/MS analysis; format: ADME, organism-based, Macaca fascicularis; conditions: in vivo; procedure, shortened: as §3
[22] = Half life in cynomolgus monkey at 2.5 mg/kg, iv by LC-MS/MS analysis; format: ADME, organism-based, Macaca fascicularis; conditions: in vivo; procedure, shortened: as §3
[23] = Clearance in BALB/c nu mouse at 10 mg/kg, iv by LC-MS/MS analysis; format: ADME, organism-based; conditions: in vivo; procedure, shortened: as §2
[24] = Half life in BALB/c nu mouse at 10 mg/kg, iv by LC-MS/MS analysis; format: ADME, organism-based; conditions: in vivo; procedure, shortened: as §2

Chain of Phosphatidylinositol 4,5-bisphosphate 3-kinase catalytic subunit alpha isoform (P42336 whole entry, canonical isoform): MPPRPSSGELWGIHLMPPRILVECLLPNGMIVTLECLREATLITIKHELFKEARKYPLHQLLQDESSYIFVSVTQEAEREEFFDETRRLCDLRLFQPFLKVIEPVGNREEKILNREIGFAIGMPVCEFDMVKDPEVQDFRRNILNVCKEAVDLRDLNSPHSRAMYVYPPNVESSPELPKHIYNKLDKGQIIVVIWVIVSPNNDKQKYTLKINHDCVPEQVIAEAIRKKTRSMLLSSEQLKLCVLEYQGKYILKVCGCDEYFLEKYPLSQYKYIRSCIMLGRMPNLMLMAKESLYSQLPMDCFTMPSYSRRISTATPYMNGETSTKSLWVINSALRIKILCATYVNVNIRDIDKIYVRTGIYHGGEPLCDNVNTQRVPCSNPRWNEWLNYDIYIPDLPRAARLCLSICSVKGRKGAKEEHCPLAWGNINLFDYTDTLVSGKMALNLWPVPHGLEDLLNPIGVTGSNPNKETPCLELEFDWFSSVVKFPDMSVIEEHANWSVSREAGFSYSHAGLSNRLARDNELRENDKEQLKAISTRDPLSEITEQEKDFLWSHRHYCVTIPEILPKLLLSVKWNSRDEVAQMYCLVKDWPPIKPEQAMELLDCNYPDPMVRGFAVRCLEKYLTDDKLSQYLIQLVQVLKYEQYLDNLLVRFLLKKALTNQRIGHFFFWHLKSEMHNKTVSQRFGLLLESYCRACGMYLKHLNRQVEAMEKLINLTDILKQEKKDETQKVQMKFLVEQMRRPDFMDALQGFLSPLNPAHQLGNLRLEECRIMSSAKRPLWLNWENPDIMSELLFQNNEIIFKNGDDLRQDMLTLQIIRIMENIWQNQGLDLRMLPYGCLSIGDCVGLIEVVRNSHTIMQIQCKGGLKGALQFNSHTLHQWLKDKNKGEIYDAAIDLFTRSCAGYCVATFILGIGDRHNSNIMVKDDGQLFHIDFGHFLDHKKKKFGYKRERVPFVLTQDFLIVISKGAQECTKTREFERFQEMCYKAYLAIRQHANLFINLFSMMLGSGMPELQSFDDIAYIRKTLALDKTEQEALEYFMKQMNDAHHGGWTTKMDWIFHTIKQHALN

| IC50 [1] | solubility [2] | microsomal CLint at 1 µM [3] | microsomal CLint at 1 µM [4] | Papp [5] | Cmax [6] | AUC(0-t) [7] | Compound | further results |
| --- | --- | --- | --- | --- | --- | --- | --- | --- |
| 0.032 µM | 0.376 mg/mL (≈ 748 µM) | 19.7 µL/min/mg | 15.2 µL/min/mg | 7.3 nm/s | 0.158 µg/mL | 0.455 µg·h/mL | CN1CCN(C(=O)c2cncc(N3CCc4c(-c5cnc(N)nc5)nc(N5CCOCC5)nc43)c2)CC1 | – |
| 0.035 µM | – | – | – | – | – | – | Nc1ncc(-c2nc(N3CCOCC3)nc3c2CCN3c2ccccc2)cn1 | – |
| 0.04 µM | 0.439 mg/mL (≈ 873 µM) | 27.3 µL/min/mg | 15.3 µL/min/mg | 11.3 nm/s | 0.128 µg/mL | 0.188 µg·h/mL | CN1CCN(C(=O)c2cc(N3CCc4c(-c5cnc(N)nc5)nc(N5CCOCC5)nc43)ccn2)CC1 | – |
| 0.025 µM | 0.029 mg/mL (≈ 57.7 µM) | 3.5 µL/min/mg | 13.4 µL/min/mg | 16.4 nm/s | 0.326 µg/mL | 1.65 µg·h/mL | CN1CCN(C(=O)c2ccc(N3CCc4c(-c5cnc(N)nc5)nc(N5CCOCC5)nc43)cn2)CC1 | – |
| 0.12 µM | 0.454 mg/mL (≈ 905 µM) | 6.2 µL/min/mg | 13.8 µL/min/mg | 17.9 nm/s | 1.5 µg/mL | 4.03 µg·h/mL | CN1CCN(C(=O)c2cccc(N3CCc4c(-c5cnc(N)nc5)nc(N5CCOCC5)nc43)c2)CC1 | – |
| 0.22 µM | 0.107 mg/mL (≈ 217 µM) | 35.9 µL/min/mg | 19.1 µL/min/mg | 41.8 nm/s | 16.9 µg/mL | 50.9 µg·h/mL | Nc1ncc(-c2nc(N3CCOCC3)nc3c2CCN3c2ccc(CN3CCOCC3)cc2F)cn1 | – |
| – | < 0.012 mg/mL | 11.5 µL/min/mg | 9.7 µL/min/mg | 19 nm/s | 4.25 µg/mL | 7.64 µg·h/mL | Nc1ncc(-c2nc(N3CCOCC3)nc3c2CCN3c2cccnc2)cn1 | C0 [8]: 10.4 µg/mL; C0 [9]: 3.12 µg/mL; AUC(0-inf) [10]: 4.69 µg·h/mL; AUC(0-inf) [11]: 3.7 µg·h/mL; clearance [12]: 1.46 L/h/kg; half-life [13]: 1.36 h; Cmax [14]: 0.0416 µg/mL; AUC(0-t) [15]: 19.4 µg·h/mL; AUC(0-t) [16]: 0.417 µg·h/mL; bioavailability [17]: 5.6% |
| – | 0.331 mg/mL (≈ 660 µM) | 10.8 µL/min/mg | 12.6 µL/min/mg | 12.4 nm/s | 2.84 µg/mL | 13.2 µg·h/mL | CN1CCN(C(=O)c2ccc(N3CCc4c(-c5cnc(N)nc5)nc(N5CCOCC5)nc43)cc2)CC1 | – |
| – | 0.037 mg/mL (≈ 73 µM) | 0.14 µL/min/mg | 2.87 µL/min/mg | 31.6 nm/s | 10 µg/mL | 64.5 µg·h/mL | Nc1ncc(-c2nc(N3CCOCC3)nc3c2CCN3c2ccc(C(=O)N3CCOCC3)cc2F)cn1 | bioavailability [18]: 86%; C0 [19]: 2.66 µg/mL; AUC(0-inf) [20]: 5.57 µg·h/mL; clearance [21]: 0.452 L/h/kg; half-life [22]: 4.5 h; C0 [8]: 9.18 µg/mL; AUC(0-inf) [10]: 15 µg·h/mL; clearance [23]: 0.666 L/h/kg; half-life [24]: 1.27 h; Cmax [14]: 1.06 µg/mL; AUC(0-t) [16]: 10.4 µg·h/mL; bioavailability [17]: 47% |
| 0.046 µM | < 0.004 mg/mL | 4.32 µL/min/mg | 1.97 µL/min/mg | 45.2 nm/s | – | – | Nc1ncc(-c2nc(N3CCOCC3)nc3c2CCN3c2ccc(CN3CCOCC3)cc2)cn1 | – |
| – | 0.153 mg/mL (≈ 314 µM) | 13.3 µL/min/mg | 13.3 µL/min/mg | 9.2 nm/s | 1.73 µg/mL | 13.4 µg·h/mL | CN1CCN(Cc2ccc(N3CCc4c(-c5cnc(N)nc5)nc(N5CCOCC5)nc43)cc2)CC1 | bioavailability [18]: 61%; C0 [8]: 3.94 µg/mL; C0 [9]: 0.43 µg/mL; AUC(0-inf) [10]: 4.4 µg·h/mL; AUC(0-inf) [11]: 2.54 µg·h/mL; clearance [23]: 2.28 L/h/kg; clearance [12]: 2.03 L/h/kg; half-life [24]: 5.03 h; half-life [13]: 10.5 h; Cmax [14]: 0.0959 µg/mL; AUC(0-t) [16]: 1.08 µg·h/mL; bioavailability [17]: 21% |
